# Experimental data published in ChEMBL document CHEMBL1137676, “Nitroimidazolyl-1,3,4-thiadiazole-based anti-leishmanial agents: synthesis and in vitro biological evaluation” (Eur J Med Chem, 2009).
# Active and inactive are the calls of the source. No cut-off for these calls is given here.
# Legend:
# Leishmania major [1] = assay: Antileishmanial activity against promastigote form of Leishmania major MRHO/IR/75/ER after 24 hrs by MTT assay; format: functional, organism-based
# Procedure, shortened: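 Early-log promastigotes (2 × 10⁶/mL) were incubated with serial drug dilutions for 24 h at 25 °C in phenol red-free RPMI 1640 with 10% FBS, 2 mM glutamine and antibiotics, pH ~7.2. MTT at 0.5 mg/mL was added for 4 h at 37 °C, formazan was dissolved in DMSO and read at 492 nm. Controls received medium plus DMSO. IC₅₀ came from linear regression over ≥2 independent triplicate experiments, given as mean ± SD.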
# Leishmania major [2] = assay: Antileishmanial activity against amastigote form of Leishmania major MRHO/IR/75/ER in mouse peritoneal macrophages assessed as decrease in infectivity index after 24 hrs; format: functional, organism-based
# Procedure, shortened: (§1)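 Mouse peritoneal macrophages were seeded on glass coverslips at 1 × 10⁶ per well, and non-adherent cells were washed off after 1 h. Stationary-phase promastigotes were added at 3 per macrophage for 2 h at 37 °C in CO₂, then unbound parasites were washed away. Cells got drug-containing medium for 24 h and were then methanol-fixed and Giemsa-stained, counting 60 cells per well. Infectivity index = % infected macrophages × mean amastigotes per infected cell. Two sets of experiments were run.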
# Leishmania major [3] = assay: Antileishmanial activity against amastigote form of Leishmania major MRHO/IR/75/ER in mouse peritoneal macrophages assessed as decrease in number of amastigotes per macrophage after 24 hrs; format: functional, organism-based; procedure, shortened: as §1
# [4] = Cytotoxicity against mouse peritoneal macrophages assessed as cell viability after 24 hrs by MTT assay; format: cell-based; set-up: concentration or dose not given beside the values; details: peritoneal macrophage cell
# Procedure, shortened: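 Mouse peritoneal macrophages were plated at 2 × 10⁵ cells/well. After adherence, the medium was replaced with compound-containing medium for 24 h at 37 °C, 5% CO₂, with medium-plus-DMSO controls. Viability was read by MTT colorimetric assay.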
# Leishmania major [5] = assay: Antileishmanial activity against amastigote form of Leishmania major MRHO/IR/75/ER in mouse peritoneal macrophages assessed as decrease in macrophage infectivity after 24 hrs; format: functional, organism-based; procedure, shortened: as §1
# [6] = Leishmania major, MRHO/IR/75/ER, 24 h
Compound,IC50 (Leishmania major [1]; [6]) [µM],Activity (Leishmania major [2]),Activity (Leishmania major [3]),Activity [4],Activity (Leishmania major [5]),IC50 (Leishmania major [1]) [µM]
Cn1c([N+](=O)[O-])cnc1-c1nnc(N2CCN(C(=O)c3ccc(Cl)s3)CC2)s1,9.35,Active,Active,Non-toxic,Active,–
Cn1c([N+](=O)[O-])cnc1-c1nnc(N2CCN(C(=O)c3ccc(Cl)cc3)CC2)s1,42.9,–,–,Non-toxic,–,–
Cn1c([N+](=O)[O-])cnc1-c1nnc(N2CCN(C(=O)c3ccccc3Cl)CC2)s1,20.3,–,–,Non-toxic,–,–
MEGLUMINE ANTIMONATE,–,–,–,40%,–,82
Cn1c([N+](=O)[O-])cnc1-c1nnc(N2CCN(C(=O)c3ccc(Br)s3)CC2)s1,16,–,–,Non-toxic,–,–
Cn1c([N+](=O)[O-])cnc1-c1nnc(N2CCN(C(=O)c3cccc(Cl)c3)CC2)s1,17.9,–,–,Non-toxic,–,–
Cn1c([N+](=O)[O-])cnc1-c1nnc(N2CCN(C(=O)c3cccs3)CC2)s1,25.6,–,–,Non-toxic,–,–
Cn1c([N+](=O)[O-])cnc1-c1nnc(N2CCN(C(=O)c3ccccc3)CC2)s1,10.4,Active,Active,Non-toxic,Active,–
